# Only some compounds are listed: those with a hit (about 0.6% of all), similar ones and a draw of the others.
# TNAP inh noacc – human TNAP enzyme inhibitors, primary screen, biochemical, luminescent, no phosphate acceptor, uHTS. actives 0.26% (n = 200,000). inhibition, % at 20 µM. purified TNAP, CDP-star luminescence, 30 min. AID 1012, 2008;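 active = tissue-nonspecific alkaline phosphatase inhibition above about 50% at 20 µM in the single-dose screen, limit read from the data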;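 note: 0% = DMSO negative control and 100% = EDTA positive control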
# PMI activator – activators of human PMI, primary screen, biochemical, fluorescence intensity, near-Km mannose 6-phosphate | AID 1214, 2008 | actives 0.005% (n = 190,000) | purified human PMI, coupled resazurin fluorescence, 20 min; hits give high values; 1 = vehicle control, 0 substrate-free wells | Mannose-6-phosphate isomerase (Homo sapiens), P34949 | activation factor at 20 µM;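 active = activation factor of 2 or more at 20 µM, relative to plate controls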
# Target sequence (P34949 whole entry, looked up): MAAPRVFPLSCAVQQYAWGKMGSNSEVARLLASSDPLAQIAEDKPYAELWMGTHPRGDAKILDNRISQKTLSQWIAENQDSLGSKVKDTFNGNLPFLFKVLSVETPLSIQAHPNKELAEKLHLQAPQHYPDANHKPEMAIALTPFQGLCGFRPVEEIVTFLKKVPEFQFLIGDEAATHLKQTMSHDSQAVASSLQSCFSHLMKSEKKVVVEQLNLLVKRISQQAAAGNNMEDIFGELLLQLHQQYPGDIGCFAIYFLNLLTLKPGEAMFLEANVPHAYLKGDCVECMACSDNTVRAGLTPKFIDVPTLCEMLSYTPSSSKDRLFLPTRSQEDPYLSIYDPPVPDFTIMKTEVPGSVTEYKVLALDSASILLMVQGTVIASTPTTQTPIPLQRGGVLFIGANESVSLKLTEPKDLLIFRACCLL
# TNAP act hi DEA – TNAP activators at high phosphate acceptor level, primary screen, biochemical, luminescence, uHTS | purified TNAP, CDP-star luminescence, 1 M DEA, 30 min; hits give high values; 0 = EDTA background, 1 = DMSO-only activity | activation factor at 20 µM | Alkaline phosphatase, tissue-nonspecific isozyme (Homo sapiens), P05186 | AID 1136, 2008 | 200,000 tested, under 10 active;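 active = activation factor at least 2 at 20 µM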
#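 Dosing: 20 µM single point. System: human TNAP. Amount: TNAP 1/800 final. Incubation: 30 min, room temperature. Read-out: TNAP activation factor scaled between EDTA and DMSO control wells. Signal: luminescence from CDP-star hydrolysis. Medium: 1 M DEA, pH 9.8, Mg2+, Zn2+. Control set: EDTA negative control, DMSO positive control.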
# TNAP inh hi DEA – human TNAP enzyme inhibitors, primary screen, biochemical, luminescent, high phosphate acceptor level, uHTS; Alkaline phosphatase, tissue-nonspecific isozyme (Homo sapiens), P05186; purified TNAP, CDP-star luminescence, 1 M DEA; inhibition, % at 20 µM; actives 0.03% (n = 200,000); AID 1135, 2008;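 active = over 50% inhibition of tissue-nonspecific alkaline phosphatase at 20 µM in the single-dose screen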;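 note: plate controls were DMSO wells for no effect and EDTA-quenched wells as full inhibition for full effect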
# PMI act hi M6P – human PMI activators, high substrate, primary screen, biochemical, fluorescence intensity, near-saturating mannose 6-phosphate; coupled PMI enzyme assay, resazurin fluorescence, 20 min; hits give high values; 1 = untreated enzyme, 0 = substrate-free blank; actives 0.34% (n = 190,000); Mannose-6-phosphate isomerase (Homo sapiens), P34949; activation factor at 20 µM;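 active = activation factor of 2 or more at 20 µM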
#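 Test system: human phosphomannose isomerase with PGI, G6PDH, diaphorase coupling enzymes; Amount: PMI at 15 ng/mL final; Reagent: Mannose-6-phosphate 1.0 mM (near-saturating) plus 0.22 mM NADP+; Timing: 20 min, room temperature; Technique: resorufin fluorescence at Ex 544/Em 590 nm; Dosing: 20 µM single dose.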
# * hit, by the source's call; nt = not tested or not shown.
SMILES,TNAP inh noacc,PMI activator,TNAP act hi DEA,TNAP inh hi DEA,PMI act hi M6P
C=CCNC(=S)NNC(=O)c1ccc(Br)cc1,-104.4,1,1,-3.2,1.1
CCS(=O)(=O)n1nc(-c2ccc(Cl)cc2)nc1SC,61.4*,0.9,1,0.3,0.9
COc1ccc(C2NC(=O)CS2)cc1OC (stereo unspecified),-6.3,1.2,1.1,-9.8,1.1
Cc1cc2oc(=O)cc(CN3CCCc4ccccc43)c2cc1C,-10.1,1.1,1,-2.3,2.3*
Clc1cccc(CN2CCN(Cc3nc(CCc4ccccc4)no3)CC2)c1,-3.7,1,1.1,-8.1,1
CCOc1ccc(-c2n[nH]c(C(=O)NN)c2C)cc1,82.3*,0.9,1.1,-7.2,0.9
Cc1ccc(N(CC(=O)N=Nc2c(O)[nH]c3ccccc23)S(C)(=O)=O)c(C)c1,-23.0,0.9,1,-1.1,0.9
C=CCSc1n[nH]c(-c2ccc(OC)cc2)n1,80.0*,0.9,1,-3.0,1
CCOC(=O)C(C)On1c(-c2cccc(Cl)c2)nc2ccc([N+](=O)[O-])cc21 (stereo unspecified),-1.8,1.6,1,2.3,2*
C=C1c2cc(C)ccc2NC(=O)N1c1ccc(C)cc1,-8.8,1.9,1.1,-6.4,2.4*
COCCCNc1nc2nonc2nc1N(C)CC1CCCN1C (stereo unspecified),-8.9,1,1,-4.2,1
COCCN=c1scc(-c2ccco2)n1/N=C/c1ccc(O)c(O)c1O,18.8,0.3,0.9,12.4,0.5
COc1cc(/C=C2\CC/C(=C\c3cc(OC)c(OC)c(OC)c3)C2=O)cc(OC)c1OC,1.7,1,1,-0.1,0.9
CCOC(=O)c1ccc[n+](CC(=O)Nc2cc(C(F)(F)F)ccc2Cl)c1,-5.8,1.4,1,1.0,1.4
COc1cccc(CC(=S)N2CCOCC2)c1,-7.4,0.8,1,-1.3,0.9
CC(Sc1ccc2nnc(-c3ccc(F)cc3)n2n1)C(=O)O (stereo unspecified),-9.4,1.3,1.1,-6.8,2.2*
Oc1ccc(N=Cc2ccc(O)c(O)c2)cc1,20.7,0.6,0.8,21.3,0.5
CC(=O)C1=C(C)NC(=O)NC1c1ccc(Cl)cc1 (stereo unspecified),-18.1,1,1.1,-5.5,0.9
Fc1ccc(N/N=C/c2ccc(N3CCOCC3)cc2)c(F)c1,-4.3,1.7,1,0.1,2.2*
CC(C)c1ccccc1NC(=O)COC(=O)c1c2c(nc3ccccc13)CCN(Cc1ccccc1)C2,-10.6,1.5,1,-4.8,2.1*
O=C(O)c1ccccc1C(=O)NNc1ccc(Cl)cc1Cl,-5.2,1.7,1,3.0,2.7*
CNC(=S)N/N=C(\C)c1ccc(Cl)s1,-34.2,0.9,1,-2.5,1
Cc1ccc2c(c1)/C(=N/N1C(=O)c3ccccc3C1=O)C(=O)N2,5.9,1,1,1.0,0.9
Cc1nn(-c2ccccc2)c(C)c1/C=N/NC(=O)c1cc(-c2ccc(Br)s2)[nH]n1,43.9,0.7,1,2.4,0.7
CCC(=O)n1nc(-c2ccccc2)nc1N,39.9,0.9,1.1,-6.1,0.9
SMILES,TNAP inh noacc,PMI activator,TNAP act hi DEA,TNAP inh hi DEA,PMI act hi M6P
NC(=O)COc1ccc(-c2noc(COc3ccccc3[N+](=O)[O-])n2)cc1,-11.8,1.1,1,-3.9,1.1
CCOC(=O)C1=C(N)N(c2ccccc2Oc2ccccc2)C(=O)C1,-15.0,1,1.1,-6.1,1
COc1ccc(-n2nnnc2SCC(=O)c2cccc(OC)c2)cc1,-9.4,0.9,1.1,-6.4,1
C=CCn1c(SCC(=O)Nc2ccccc2-c2ccccc2)nc2cc(C(=O)O)ccc2c1=O,6.1,1.1,1,-4.1,1.1
CCOC(=O)C1=NN(C(=O)COc2ccccc2)C(O)(c2ccc(Br)cc2)C1 (stereo unspecified),50.7*,0.9,1,2.0,0.9
CCN(Cc1ccccc1)c1ccc(/C=N/NS(=O)(=O)c2cccc([N+](=O)[O-])c2)cc1,-12.9,1.5,1,1.1,2*
Nc1c(-c2ccccc2)n[nH]c1-c1ccccc1,89.2*,1,1,-2.1,1.1
COc1cc(/C=C2/CCc3ccccc3C2=O)cc(OC)c1OC,-5.6,0.7,1,-1.9,0.8
Cc1cc(N2C(=O)C3C4CC(C(Br)C4Br)C3C2=O)no1 (stereo unspecified),-6.5,1.1,1.1,-6.2,1.1
COc1ccc(CNC(=S)Nc2ccccc2-c2ccccc2)cc1,-9.5,1,1,0.1,1
COc1ccc(S(=O)(=O)N=Nc2c(O)[nH]c3ccccc23)cc1,-0.1,1.9,1,1.5,2.5*
CC(C)COc1ccc(-c2cc(C(=O)NN)[nH]n2)cc1,-66.8,1,1,1.4,0.9
Cc1cc(C)c2cc(C#N)c(NCCNC(=S)NCCCN3CCOCC3)nc2c1,-10.1,1,1,-4.7,1.1
COc1ccc(/C(C)=N/OCC(=O)N=Nc2c(O)[nH]c3ccccc23)cc1,-11.0,0.8,1,-0.3,0.9
CCC1CCCCN1C(=O)COC(=O)c1n[nH]c2ccccc12 (stereo unspecified),56.4*,1,1,-1.7,1.1
Nc1ccc(Nc2ccncc2[N+](=O)[O-])cc1,-1.4,1,1,2.8,1.1
O=C1NC(c2ccccc2)Nc2c1sc(=S)n2-c1ccccc1 (stereo unspecified),-9.3,1.7,1,-1.3,2.2*
CCOC(=O)COn1c(-c2cccc(Cl)c2)nc2ccc([N+](=O)[O-])cc21,-6.8,1.4,1,-0.8,2.1*
C/C(=N\Nc1ccccc1Cl)c1ccc(-n2ccnc2)cc1,-3.7,1.7,1,-3.4,2.7*
COCCCn1c(=NC(=O)c2ccncc2)c(C#N)cc2c(=O)n3cccc(C)c3nc21,-13.2,1,1,-2.3,1.3
COc1cc(/C=C2\CC/C(=C\c3cc(OC)c(O)c(OC)c3)C2=O)cc(OC)c1O,61.1*,0.4,0.4,57.3*,0.3
COC(=O)c1cccn(CC(=O)c2ccc(Cl)cc2Cl)c1=O,-4.4,1,1,0.8,0.9
CCOC(=O)C1=C(CBr)NC(=O)NC1C (stereo unspecified),-14.7,1.4,1,2.5,1.2
c1ccc(CCNc2ccccc2)cc1,-6.7,1.1,1,-1.9,0.9
Oc1ccc(/C(Cc2ccc3ccccc3n2)=N\Nc2ccccc2)c(O)c1,5.5,1.7,0.9,8.4,2.3*
